Laboratory results as given in ChEMBL document CHEMBL4359879, “Synthesis and evaluation of 2-carboxy indole derivatives as potent and selective anti-leukemic agents” (Eur J Med Chem, 2019).
The source made the active and inactive calls. No cut-off for these calls is given here.

Tests used:
HL-60 [1] = experiment: Induction of cell cycle arrest in human HL60 cells assessed as accumulation of cells at G2/M phase at EC50 by PI staining based flow cytometric analysis; assay type: functional; settings: TDE = time-dependent effect
HL-60 [2] = experiment: Effect on human HL60 cells assessed as fold change in ANKRD36 gene expression at 1.085 uM incubated for 6 hrs by microarray-based method; assay type: functional
Outline: (§1)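 HL60 cells were treated in triplicate with 1.085 µM or vehicle for 6 h. Total RNA was extracted with on-column DNase treatment and profiled on expression arrays.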

HL-60 [3] = experiment: Effect on human HL60 cells assessed as fold change in CELF2 gene expression at 1.085 uM incubated for 6 hrs by microarray-based method; assay type: functional; outline: as §1
HL-60 [4] = experiment: Induction of cell cycle arrest in human HL60 cells assessed as accumulation of cells at sub G0/G1 phase at EC50 incubated for 18 hrs by PI staining based flow cytometric analysis (reference value: 1.67%); assay type: functional
HL-60 [5] = experiment: Effect on human HL60 cells assessed as fold change in NMNAT1 gene expression at 1.085 uM incubated for 6 hrs by microarray-based method; assay type: functional; outline: as §1
RS4-11 = experiment: Induction of cell cycle arrest in human RS4:11 cells assessed as increase in accumulation at G2/M phase at 300 nM incubated for 18 hrs by BrdU/propidium iodide staining based flow cytometric analysis; assay type: functional
Outline: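 RS4;11 cells treated with 300 nM or DMSO vehicle for 18 h, then pulsed with 10 μM BrdU for 1 h. Harvested cells immunostained for BrdU/PI (cell cycle), γH2AX (DNA damage) and PARP (apoptosis). Multicolor flow cytometry gated G1, sub-G2-like, G2/M and sub-G0/G1 populations.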

HL-60 [6] = experiment: Effect on human HL60 cells assessed as fold change in GBP3 gene expression at 1.085 uM incubated for 6 hrs by microarray-based method; assay type: functional; outline: as §1
CCRF-CEM [7] = experiment: Induction of apoptosis in human CEM cells at 300 nM incubated for 18 hrs by Annexin V-FITC/propidium iodide staining-based flow cytometric analysis; assay type: functional, cell-based
Outline: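 CEM, HL60 or RS4;11 cells (5×10^5) treated with 300 nM or vehicle for 18 h. Stained with FITC-Annexin V in binding buffer for 15 min at 37 °C, then PI (5 μg/mL) for 3 min. Analyzed by flow cytometry.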

HL-60 [8] = experiment: Effect on human HL60 cells assessed as fold change in ZNF79 gene expression at 1.085 uM incubated for 6 hrs by microarray-based method; assay type: functional
HL-60 [9] = experiment: Effect on human HL60 cells assessed as fold change in KPNA1 gene expression at 1.085 uM incubated for 6 hrs by microarray-based method; assay type: functional; outline: as §1
HL-60 [10] = experiment: Effect on human HL60 cells assessed as fold change in PHF20L1 gene expression at 1.085 uM incubated for 6 hrs by microarray-based method; assay type: functional; outline: as §1
HL-60 [11] = experiment: Effect on human HL60 cells assessed as fold change in TM2D3 gene expression at 1.085 uM incubated for 6 hrs by microarray-based method; assay type: functional; outline: as §1
HL-60 [12] = experiment: Effect on human HL60 cells assessed as fold change in flaw-mawbo gene expression at 1.085 uM incubated for 6 hrs by microarray-based method; assay type: functional
HL-60 [13] = experiment: Effect on human HL60 cells assessed as fold change in TRPM2 gene expression at 1.085 uM incubated for 6 hrs by microarray-based method; assay type: functional
HL-60 [14] = experiment: Effect on human HL60 cells assessed as fold change in RAB39B gene expression at 1.085 uM incubated for 6 hrs by microarray-based method; assay type: functional; outline: as §1
HL-60 [15] = experiment: Induction of cell cycle arrest in human HL60 cells assessed as accumulation of cells at G0/G1 phase at EC50 incubated for 12 hrs by PI staining based flow cytometric analysis (reference value: 56.3%); assay type: functional
CCRF-CEM [16] = experiment: Antiproliferative activity against human CEM cells incubated for 48 hrs by MTT assay; assay type: functional, cell-based
Outline: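 Cells grown in RPMI-1640 with 10% FBS, penicillin/streptomycin, 37 °C, 5% CO2. After 48 h of exposure to a dilution series, MTT was added (0.5 mg/ml final) for 4 h. Formazan was dissolved overnight in acidic SDS (10% SDS, 0.01 mol/L HCl) and absorbance read at 570 and 620 nm. Survival was expressed relative to controls, and EC50 was fitted from dose-response curves.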

HL-60 [17] = experiment: Effect on human HL60 cells assessed as fold change in SPATA7 gene expression at 1.085 uM incubated for 6 hrs by microarray-based method; assay type: functional; outline: as §1
HL-60 [18] = experiment: Effect on human HL60 cells assessed as fold change in LILRA5 gene expression at 1.085 uM incubated for 6 hrs by microarray-based method; assay type: functional; outline: as §1
HL-60 [19] = experiment: Induction of cell cycle arrest in human HL60 cells assessed as accumulation of cells at S phase at EC50 incubated for 18 hrs by PI staining based flow cytometric analysis (reference value: 19.0%); assay type: functional
Tubulin (Homo sapiens) [20] = target: T1, Tubulin (Homo sapiens) (UniProt P68371+Q9H4B7+P0DPH7+P68366+Q13509+Q71U36+P04350+Q3ZCM7+P07437+P68363+Q9BQE3+Q6PEY2+Q13885+Q9BVA1+Q9BUF5); experiment: Inhibition of tubulin polymerization in human RS4:11 cells at 300 nM by Western blot analysis; assay type: cell-based; settings: TDE = time-dependent effect
Outline: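 Leukemia cells (RS4;11, CEM, HL60) treated with 300 nM for 0, 15, 30, 60 and 360 min. Western blotting for β-tubulin and p53, with lamin B1 as loading control and chemiluminescent detection.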

HL-60 [21] = experiment: Antiproliferative activity against human HL60 cells assessed as reduction in cell viability after 48 hrs by MTT assay; settings: HL-60, 48 h
HL-60 [22] = experiment: Effect on human HL60 cells assessed as fold change in GDF10 gene expression at 1.085 uM incubated for 6 hrs by microarray-based method; assay type: functional; outline: as §1
Tubulin (Homo sapiens) [23] = target: T1, Tubulin (Homo sapiens); experiment: Induction of microtubule network depolymerization in human HeLa cells assessed as formation of abnormal chromosomal segregation at 500 nM incubated for 18 hrs by DAPI staining based fluorescence microscopic method; assay type: cell-based
Outline: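 HeLa cells (100,000/mL) cultured overnight on glass-bottom dishes, then exposed to 500 nM or 1 μM, or DMSO, for 18 h. Permeabilized (0.5% Triton X-100) and fixed (3.7% formaldehyde). Stained overnight at 4 °C with anti-β-tubulin, then Alexa Fluor 647 secondary for 1 h at room temperature, and DAPI 1 μg/mL for 10 min. Examined by fluorescence microscopy.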

HL-60 [24] = experiment: Effect on human HL60 cells assessed as fold change in SPRY1 gene expression at 1.085 uM incubated for 6 hrs by microarray-based method; assay type: functional; outline: as §1
HL-60 [25] = experiment: Induction of cell cycle arrest in human HL60 cells assessed as accumulation of cells at sub G0/G1 phase at EC50 incubated for 12 hrs by PI staining based flow cytometric analysis (reference value: 1.67%); assay type: functional
HL-60 [26] = experiment: Effect on human HL60 cells assessed as fold change in GPSM2 gene expression at 1.085 uM incubated for 6 hrs by microarray-based method; assay type: functional; outline: as §1
HL-60 [27] = experiment: Induction of cell cycle arrest in human HL60 cells assessed as accumulation of cells at G0/G1 phase at EC50 incubated for 18 hrs by PI staining based flow cytometric analysis (reference value: 56.3%); assay type: functional

`COC(=O)c1[nH]c2cc(OC)ccc2c1-c1ccc(C(F)(F)F)cc1` was tested, and the Activity (HL-60 [1]) was “Tde”, the “fold change (FC)” value (HL-60 [2]) was 1.54 and the “fold change (FC)” value (HL-60 [3]) was 1.56. For the same compound, the Activity (HL-60 [4]) was 24.1%, the “fold change (FC)” value (HL-60 [5]) was 1.5 and the Activity (RS4-11) was “Active”. The “fold change (FC)” value (HL-60 [6]) was -1.62, the Activity (CCRF-CEM [7]) was “Active” and the “fold change (FC)” value (HL-60 [8]) was -1.88. The “fold change (FC)” value (HL-60 [9]) was 1.89, the “fold change (FC)” value (HL-60 [10]) was 1.56 and the “fold change (FC)” value (HL-60 [11]) was -1.65. The “fold change (FC)” value (HL-60 [12]) was -1.62, the “fold change (FC)” value (HL-60 [13]) was 2.21 and the “fold change (FC)” value (HL-60 [14]) was -1.53. For the same compound, the Activity (HL-60 [15]) was 20.8%, the EC50 (CCRF-CEM [16]) was 200 nM and the “fold change (FC)” value (HL-60 [17]) was 1.56. For the same compound, the “fold change (FC)” value (HL-60 [18]) was -1.64, the Activity (HL-60 [19]) was 8.92% and the inhibition (Tubulin (Homo sapiens) [20]) was “Tde”. The EC90 (HL-60 [21]) was 1000 nM, the “fold change (FC)” value (HL-60 [22]) was -1.56 and the Activity (Tubulin (Homo sapiens) [23]) was “Active”. The “fold change (FC)” value (HL-60 [24]) was -1.5, the Activity (HL-60 [25]) was 12.1% and the “fold change (FC)” value (HL-60 [26]) was 1.62. The Activity (HL-60 [27]) was 10.6%.
